Laboratory results taken from ChEMBL document CHEMBL1134470, “Synthesis, photophysical properties, tumor uptake, and preliminary in vivo photosensitizing efficacy of a homologous series of 3-(1'-alkyloxy)ethyl-3-devinylpurpurin-18-N-alkylimides with variable lipophilicity” (J Med Chem, 2001).

Tests used:
Mus musculus [1] = experiment: Tumor uptake in C3H mice bearing RIF tumors, determined by in vivo reflectance spectroscopy following 5.0 umol/kg administration.; assay type: functional
Outline: (§1)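 Photosensitizer given iv at 5.0 µmol/kg to C3H mice bearing RIF tumors, anesthetized with ketamine xylazine ip. Scattered-light spectrum from tissue was recorded before and after injection. The in vivo drug absorption was taken as the ratio of post- to pre-injection spectra. Tumor and skin were compared at 24 h postinjection.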

Mus musculus [2] = experiment: Skin uptake in C3H mice bearing RIF tumors, determined by in vivo reflectance spectroscopy following 5.0 umol/kg administration.; assay type: functional; outline: as §1
[3] = Tumor and skin uptake ratio of the compound; assay type: functional
Outline: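 C3H mice bearing RIF tumors, anesthetized with ketamine xylazine ip; photosensitizer given iv at 5.0 µmol/kg. Uptake measured by in vivo reflectance spectroscopy: light scattered by tissue recorded before and after injection, and drug absorption taken as the postinjection/preinjection spectral ratio. Tumor versus skin uptake compared at 24 h postinjection.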

[4] = Partition coefficient (logP); assay type: physicochemical; settings: octanol/water

Row | SMILES | logP ([4]; read-out: logP) | logP [4] | Tumor uptake (Mus musculus [1]) [µM] | Skin uptake (Mus musculus [2]) [µM] | Ratio [3]
1 | CCCCCCCOC(C)C1=C(C)c2cc3nc(c4c5[nH]c(cc6[nH]c(cc1n2)c(C)c6CC)c(C)c5C(=O)N(CCCCCC)C4=O)[C@@H](CCC(=O)OC)[C@@H]3C (stereo not given in full) |  |  | 8.2 | 2.6 | 3.15
2 | CCCCCCCCCCN1C(=O)c2c3nc(cc4nc(cc5[nH]c(cc6[nH]c2c(c6C)C1=O)c(CC)c5C)C(C(C)OCCCCCC)=C4C)[C@@H](C)[C@@H]3CCC(=O)OC (stereo not given in full) |  |  | 5.18 | 1.8 | 2.88
3 | CCCCCCCCCCCCN1C(=O)c2c3nc(cc4nc(cc5[nH]c(cc6[nH]c2c(c6C)C1=O)c(CC)c5C)C(C(C)OCCCCCC)=C4C)[C@@H](C)[C@@H]3CCC(=O)OC (stereo not given in full) |  |  | 4.77 | 2 | 2.39
4 | CCCCCCCCCCCCOC(C)C1=C(C)c2cc3nc(c4c5[nH]c(cc6[nH]c(cc1n2)c(C)c6CC)c(C)c5C(=O)N(CCCCCCCCCCCC)C4=O)[C@@H](CCC(=O)OC)[C@@H]3C (stereo not given in full) |  |  | 5.04 | 2.7 | 1.87
5 | CCCCCCCCCCOC(C)C1=C(C)c2cc3nc(c4c5[nH]c(cc6[nH]c(cc1n2)c(C)c6CC)c(C)c5C(=O)N(CCC)C4=O)[C@@H](CCC(=O)OC)[C@@H]3C (stereo not given in full) |  | 10.68 | 10.26 | 4.28 | 2.4
6 | CCCCCCCCCCCCOC(C)C1=C(C)c2cc3nc(c4c5[nH]c(cc6[nH]c(cc1n2)c(C)c6CC)c(C)c5C(=O)N(CCCCCC)C4=O)[C@@H](CCC(=O)OC)[C@@H]3C (stereo not given in full) |  |  | 9.4 | 4.3 | 2.19
7 | CCCCCCCCCCOC(C)C1=C(C)c2cc3nc(c4c5[nH]c(cc6[nH]c(cc1n2)c(C)c6CC)c(C)c5C(=O)N(CCCCCCCCCC)C4=O)[C@@H](CCC(=O)OC)[C@@H]3C (stereo not given in full) |  |  | 5.56 | 1.73 | 3.21
8 | CCCCCCCCCOC(C)C1=C(C)c2cc3nc(c4c5[nH]c(cc6[nH]c(cc1n2)c(C)c6CC)c(C)c5C(=O)N(CCCCCC)C4=O)[C@@H](CCC(=O)OC)[C@@H]3C (stereo not given in full) |  | 11.85 | 10.7 | 3.54 | 3.02

Continued, in another order:

Row | logP ([4]; read-out: logP) | logP [4] | SMILES | Tumor uptake (Mus musculus [1]) [µM] | Skin uptake (Mus musculus [2]) [µM] | Ratio [3]
9 | 7.82 |  | CCCCCCN1C(=O)c2c3nc(cc4nc(cc5[nH]c(cc6[nH]c2c(c6C)C1=O)c(CC)c5C)C(C(C)OC)=C4C)[C@@H](C)[C@@H]3CCC(=O)OC (stereo not given in full) | 10.1 | 4.5 | 2.24
10 |  | 10.88 | CCCCCCCCCCCCN1C(=O)c2c3nc(cc4nc(cc5[nH]c(cc6[nH]c2c(c6C)C1=O)c(CC)c5C)C(C(C)OC)=C4C)[C@@H](C)[C@@H]3CCC(=O)OC (stereo not given in full) | 15.48 | 5.8 | 2.67
11 | 7.67 |  | CCCCCCOC(C)C1=C(C)c2cc3nc(c4c5[nH]c(cc6[nH]c(cc1n2)c(C)c6CC)c(C)c5C(=O)N(C)C4=O)[C@@H](CCC(=O)OC)[C@@H]3C (stereo not given in full) | 6.42 | 1.78 | 3.61
12 |  | 10.73 | CCCCCCCCCCCCOC(C)C1=C(C)c2cc3nc(c4c5[nH]c(cc6[nH]c(cc1n2)c(C)c6CC)c(C)c5C(=O)N(C)C4=O)[C@@H](CCC(=O)OC)[C@@H]3C (stereo not given in full) | 6.21 | 1.74 | 3.57
13 |  | 10.83 | CCCCCCCN1C(=O)c2c3nc(cc4nc(cc5[nH]c(cc6[nH]c2c(c6C)C1=O)c(CC)c5C)C(C(C)OCCCCCC)=C4C)[C@@H](C)[C@@H]3CCC(=O)OC (stereo not given in full) | 8.04 | 2.95 | 2.73
14 | 5.32 |  | CCc1c(C)c2cc3[nH]c(cc4nc(c5c6nc(cc1[nH]2)C(C)=C6C(=O)N(C)C5=O)[C@@H](CCC(=O)OC)[C@@H]4C)c(C)c3C(C)OC (stereo not given in full) | 0.3 | 0.1 | 2.87
15 | 7.26 |  | CCCOC(C)C1=C(C)c2cc3nc(c4c5[nH]c(cc6[nH]c(cc1n2)c(C)c6CC)c(C)c5C(=O)N(CCC)C4=O)[C@@H](CCC(=O)OC)[C@@H]3C (stereo not given in full) | 10.5 | 4.8 | 2.19
16 |  | 10.32 | CCCCCCOC(C)C1=C(C)c2cc3nc(c4c5[nH]c(cc6[nH]c(cc1n2)c(C)c6CC)c(C)c5C(=O)N(CCCCCC)C4=O)[C@@H](CCC(=O)OC)[C@@H]3C (stereo not given in full) | 7.3 | 2.3 | 3.17
17 | 8.79 |  | CCCCCCOC(C)C1=C(C)c2cc3nc(c4c5[nH]c(cc6[nH]c(cc1n2)c(C)c6CC)c(C)c5C(=O)N(CCC)C4=O)[C@@H](CCC(=O)OC)[C@@H]3C (stereo not given in full) | 4.95 | 1.48 | 3.34
18 | 8.79 |  | CCCCCCN1C(=O)c2c3nc(cc4nc(cc5[nH]c(cc6[nH]c2c(c6C)C1=O)c(CC)c5C)C(C(C)OCCC)=C4C)[C@@H](C)[C@@H]3CCC(=O)OC (stereo not given in full) | 13.8 | 6.29 | 2.19
19 |  | 10.83 | CCCCCCCCCCN1C(=O)c2c3nc(cc4nc(cc5[nH]c(cc6[nH]c2c(c6C)C1=O)c(CC)c5C)C(C(C)OCCC)=C4C)[C@@H](C)[C@@H]3CCC(=O)OC (stereo not given in full) | 11.5 | 6.09 | 1.89
